Measurements taken from ChEMBL document CHEMBL5608187, “Discovery of pyridoquinoxaline-based new P-gp inhibitors as coadjutant against Multi Drug Resistance in cancer” (Eur J Med Chem, 2024).

Assays:
Type in all cases: cell-based
[1] = molecular target: T1, ATP-dependent translocase ABCB1 (Homo sapiens, UniProt P08183); assay: Inhibition of P-gp in human HCT-15 cells assessed as increase in green fluorescence intensity at 0.1 to 10 uM incubated for 15 mins followed by incubation with EFFLUX-ID Green Detection Reagent and Hoeschst-33342 dye and measured after 30 mins by fluorescence analysis; conditions: hct-15, 0.25 h, dose 0.1-10 µM
T1 sequence (P08183 whole entry): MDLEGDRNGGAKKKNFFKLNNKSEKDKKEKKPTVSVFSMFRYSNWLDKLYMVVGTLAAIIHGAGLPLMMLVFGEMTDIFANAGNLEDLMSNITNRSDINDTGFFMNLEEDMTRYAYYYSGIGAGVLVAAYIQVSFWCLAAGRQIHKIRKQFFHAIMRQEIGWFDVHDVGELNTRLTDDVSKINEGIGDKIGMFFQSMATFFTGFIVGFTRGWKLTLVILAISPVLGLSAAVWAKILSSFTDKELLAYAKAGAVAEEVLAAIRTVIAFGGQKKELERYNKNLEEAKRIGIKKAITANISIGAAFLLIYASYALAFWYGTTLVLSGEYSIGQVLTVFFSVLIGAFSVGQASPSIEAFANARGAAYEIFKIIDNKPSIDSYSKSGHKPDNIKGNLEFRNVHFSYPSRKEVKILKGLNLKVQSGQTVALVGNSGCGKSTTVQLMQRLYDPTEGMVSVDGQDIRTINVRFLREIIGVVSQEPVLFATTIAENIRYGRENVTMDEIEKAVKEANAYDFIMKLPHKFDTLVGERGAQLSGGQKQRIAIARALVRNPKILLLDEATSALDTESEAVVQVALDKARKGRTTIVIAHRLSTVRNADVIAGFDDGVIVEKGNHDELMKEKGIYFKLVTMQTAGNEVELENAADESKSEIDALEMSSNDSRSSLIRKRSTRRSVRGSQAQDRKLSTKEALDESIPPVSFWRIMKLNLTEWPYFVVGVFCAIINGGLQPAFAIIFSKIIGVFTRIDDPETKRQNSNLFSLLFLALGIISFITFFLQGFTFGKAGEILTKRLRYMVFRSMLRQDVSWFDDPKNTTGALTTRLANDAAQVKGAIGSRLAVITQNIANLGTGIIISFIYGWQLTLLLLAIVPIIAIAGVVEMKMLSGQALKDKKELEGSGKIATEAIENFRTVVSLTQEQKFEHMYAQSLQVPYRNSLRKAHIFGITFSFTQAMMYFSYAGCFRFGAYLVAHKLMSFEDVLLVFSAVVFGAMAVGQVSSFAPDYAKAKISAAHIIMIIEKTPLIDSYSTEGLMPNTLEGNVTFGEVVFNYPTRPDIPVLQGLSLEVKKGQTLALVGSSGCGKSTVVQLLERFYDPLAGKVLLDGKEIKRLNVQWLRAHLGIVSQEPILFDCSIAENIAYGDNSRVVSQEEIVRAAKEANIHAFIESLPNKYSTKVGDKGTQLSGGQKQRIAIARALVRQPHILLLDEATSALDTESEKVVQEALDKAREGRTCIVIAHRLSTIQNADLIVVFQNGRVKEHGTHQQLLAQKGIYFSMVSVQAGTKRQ
Method in brief: (§1)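 5000 cells/well in phenol-red-free medium plated 24 h before; compounds 0.1, 1, 10 µM for 15 min, then EFLUXX-ID Green reagent (1:200) plus Hoechst-33342 1 µg/mL, 30 min 37 °C. Widefield imaging; median green intensity from 250 cells per well normalized to untreated wells. Mean ± SD of three wells; one-tailed t-test.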

[2] = molecular target: T1, ATP-dependent translocase ABCB1; assay: Inhibition of P-gp in human CAKI-2 cells assessed as increase in green fluorescence intensity at 0.1 to 10 uM incubated for 15 mins followed by incubation with EFFLUX-ID Green Detection Reagent and Hoeschst-33342 dye and measured after 30 mins by fluorescence analysis; conditions: caki-2, 0.25 h, dose 0.1-10 µM; method in brief: as §1
[3] = molecular target: T1, ATP-dependent translocase ABCB1; assay: Inhibition of P-gp in human HT1197 cells assessed as increase in green fluorescence intensity at 0.1 to 10 uM incubated for 15 mins followed by incubation with EFFLUX-ID Green Detection Reagent and Hoeschst-33342 dye and measured after 30 mins by fluorescence analysis; conditions: ht1197, 0.25 h, dose 0.1-10 µM; method in brief: as §1
[4] = molecular target: T1, ATP-dependent translocase ABCB1; assay: Inhibition of P-gp in human A498 cells assessed as increase in green fluorescence intensity at 0.1 to 10 uM incubated for 15 mins followed by incubation with EFFLUX-ID Green Detection Reagent and Hoeschst-33342 dye and measured after 30 mins by fluorescence analysis; conditions: a498, 0.25 h, dose 0.1-10 µM; method in brief: as §1

Row | SMILES | inhibition (INH) [1] | inhibition (INH) [2] | inhibition (INH) [3] | inhibition (INH) [4]
1 | COc1ccc(NC(=O)c2ccccc2OCc2nc3cc4cccnc4cc3nc2COc2ccccc2C(=O)Nc2ccc(OC)cc2)cc1 | Active | Active | Active | Not Active
2 | COC(=O)c1ccc(OCc2nc3cc4cccnc4cc3nc2COc2ccc(C(=O)OC)cc2OC)c(OC)c1 | Active | Active | Active | Not Active
3 | COc1cc(NC(=O)c2cc(Cl)ccc2OCc2nc3cc4cccnc4cc3nc2COc2ccc(Cl)cc2C(=O)Nc2cc(OC)cc(OC)c2)cc(OC)c1 | Active | Active | Active | Not Active
4 | COc1ccc(NC(=O)c2cc(Cl)ccc2OCc2nc3cc4cccnc4cc3nc2COc2ccc(Cl)cc2C(=O)Nc2ccc(OC)cc2)cc1 | Active | Active | Active | Not Active
5 | COC(=O)c1ccccc1SCc1nc2cc3cccnc3cc2nc1CSc1ccccc1C(=O)OC | Active | Active | Active | Not Active
6 | O=C(Nc1ccc(Cl)c(Cl)c1)c1ccccc1OCc1nc2cc3cccnc3cc2nc1COc1ccccc1C(=O)Nc1ccc(Cl)c(Cl)c1 | Active | Active | Active | Not Active
7 | N#Cc1ccc(OCc2nc3cc4cccnc4cc3nc2COc2ccc(C#N)cc2)cc1 | Active | Active | Active | Not Active
8 | COc1cc(NC(=O)c2cc(Cl)ccc2OCc2nc3cc4cccnc4cc3nc2COc2ccc(Cl)cc2C(=O)Nc2cc(OC)c(OC)c(OC)c2)cc(OC)c1OC | Active | Active | Active | Not Active
